Assay [1] concerns L5178Y. Briefly: Compound was evaluated for its ability to inhibit growth by 50% at 48 hr in L5178Y murine leukemia cells. Conditions: Mus musculus. It counts as functional, cell-based.
Assay [2] has as its system L1210. In words: Compound was evaluated for its ability to inhibit growth by 50% at 48 hr in L1210 murine leukemia cells. Type of assay: functional, cell-based. To be noted: Mus musculus, L1210, 48 h.
Assay [3] relates to L1210. In words: Compound was evaluated for effect on polyamine pools in the L1210 murine leukemia cell lines by the inhibition of put at 200 uM. It counts as functional, Mus musculus.
Assay [4] deals with L1210. Briefly: Compound was evaluated for effect on polyamine pools in the L1210 murine leukemia cell lines by the inhibition of spermidine synthase at 200 uM. It counts as functional, Mus musculus.
The subject of assay [5] is L1210. Briefly: Compound was evaluated for effect on polyamine pools in the L1210 murine leukemia cell lines by the inhibition of spermine synthase at 200 uM. Type of assay: functional, Mus musculus.
In assay [6] the test system is L5178Y. In words: Compound was evaluated for effect on polyamine pools in the L5178Y murine leukemia cell lines by the inhibition of put at 200 uM. It counts as functional, Mus musculus.
In assay [7] the test system is L5178Y. In words: Compound was evaluated for effect on polyamine pools in the L5178Y murine leukemia cell lines by the inhibition of spermidine synthase at 200 uM. Type of assay: functional, Mus musculus.
Assay [8] deals with L5178Y. In words: Compound was evaluated for effect on polyamine pools in the L5178Y murine leukemia cell lines by the inhibition of spermine synthase at 200 uM. Type of assay: functional, Mus musculus.
Assay [9] concerns L5178Y. In words: Inhibition of growth of L5178Y murine leukemia cell line in percent of control at 200 uM. Type of assay: functional, Mus musculus. The arrangement: scale not given: the % may be the effect or the level left. In short, it runs like this: (§1)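 Cultures in RPMI 1640 with 10% Nu Serum IV and HEPES/MOPS buffer, treated at 0 h with the listed concentration from DMSO stock diluted in serum-free medium. Cell number by electronic particle counting after 48 h, expressed as % of untreated control. Average of at least three separate experiments.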

Assay [10] deals with L1210. Briefly: Inhibition of growth of L1210 murine leukemia cell line in percent of control at 200 uM. It counts as functional, Mus musculus. More on the design: scale not given: the % may be the effect or the level left. In short, it runs like this: as §1
Assay [11] deals with T1, S-methyl-5'-thioadenosine phosphorylase (Mus musculus, UniProt Q9CQ65).
T1 sequence (Q9CQ65 whole entry): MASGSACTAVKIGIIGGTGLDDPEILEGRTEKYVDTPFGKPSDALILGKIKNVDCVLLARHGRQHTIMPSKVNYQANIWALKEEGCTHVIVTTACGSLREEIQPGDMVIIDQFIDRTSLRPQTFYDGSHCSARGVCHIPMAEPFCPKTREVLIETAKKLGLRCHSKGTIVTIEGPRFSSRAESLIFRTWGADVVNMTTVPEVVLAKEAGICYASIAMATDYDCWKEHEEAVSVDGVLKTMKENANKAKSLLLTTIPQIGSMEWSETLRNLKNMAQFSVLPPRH
In words: Compound was evaluated for the inhibition of mouse liver MTA phosphorylase. The method in brief:
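Mouse liver enzyme, partially purified (acid precipitation, 65 °C heat step, DEAE-Sephacel). 0.1 mL reaction: 4 μmol potassium phosphate pH 7.4, 0.1 μmol DTT, 20 μg BSA, 50 nmol MTA, ~2 × 10^5 cpm [methyl-3H]MTA; 10 min, 37 °C. Stopped with charcoal/TCA; [3H]MTRP in supernatant counted by liquid scintillation.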

Assay [12] concerns L1210. Briefly: Compound was evaluated for effect on polyamine pools in the L1210 murine leukemia cell lines by the inhibition of put at 600 uM. It counts as functional, Mus musculus.
For assay [13], the system named is L1210. Briefly: Compound was evaluated for effect on polyamine pools in the L1210 murine leukemia cell lines by the inhibition of spermidine synthase at 600 uM. Type of assay: functional, Mus musculus.
Assay [14] relates to L5178Y. In words: Compound was evaluated for effect on polyamine pools in the L5178Y murine leukemia cell lines by the inhibition of put at 60 uM. Type of assay: functional, Mus musculus.
Assay [15] has as its system L5178Y. Briefly: Compound was evaluated for effect on polyamine pools in the L5178Y murine leukemia cell lines by the inhibition of spermidine synthase at 60 uM. Type of assay: functional, Mus musculus.
Assay [16] has as its system L5178Y. In words: Compound was evaluated for effect on polyamine pools in the L5178Y murine leukemia cell lines by the inhibition of spermine synthase at 60 uM. Type of assay: functional, Mus musculus.
For assay [17], the system named is L5178Y. In words: Inhibition of growth of L5178Y murine leukemia cell line in percent of control at 60 uM. Type of assay: functional, Mus musculus. More on the design: scale not given: the % may be the effect or the level left. In short, it runs like this: as §1
The subject of assay [18] is L1210. Briefly: Inhibition of growth of L1210 murine leukemia cell line in percent of control at 600 uM. It counts as functional, Mus musculus. The arrangement: scale not given: the % may be the effect or the level left. In short, it runs like this: as §1
Assay [19] relates to L1210. Briefly: Compound was evaluated for effect on polyamine pools in the L1210 murine leukemia cell lines by the inhibition of spermine synthase at 600 uM. Type of assay: functional, Mus musculus.

In the case of `Nc1ncnc2c1ncn2C1O[C@H](CI)[C@@H](O)[C@H]1O` (stereo not given in full), the concentration for half-maximal inhibition (IC50) amounted to 2 µM in assay [1] and 300 µM in [2].
The corresponding values for `CSC(F)[C@H]1OC(n2cnc3c(N)ncnc32)[C@H](O)[C@@H]1O` (stereo not given in full) are 0.7 µM and 2 µM.
On to `Nc1ncnc2c1ncn2C1O[C@H](CSCF)[C@@H](O)[C@H]1O` (stereo not given in full), for which the Activity in assay [3] is on record as 0.62 nM/10e6; in assay [4] it was 2.93 nM (10e6*cells)-1; in assay [5] it was 0.6 nM (10e6*cells)-1; in assay [6] it was 0.41 nM (10e6*cells)-1; in assay [7] it was 2.47 nM (10e6*cells)-1; in [8] it was 1.32 nM (10e6*cells)-1. Moreover, the figures for the IC50 in assay [1] and in assay [2] were 200 µM and 300 µM, respectively. Further, the Control in assay [9] is 45%; in assay [10] it was 67%. In assay [11], this compound registered a Ki of 3.3 µM.
As for `CSC[C@H]1O[C@@H](n2cnc3c(N)ncnc32)[C@H](O)[C@@H]1O` [METHYLTHIOADENOSINE], the Activity in assay [12] is recorded as 3.64 nM (10e6*cells)-1; in assay [13], 1.59 nM (10e6*cells)-1; in assay [14], 1.24 nM (10e6*cells)-1; in assay [15], 3.03 nM (10e6*cells)-1; in assay [16], 0.47 nM (10e6*cells)-1; in assay [19], 0.2 nM (10e6*cells)-1. Also, the half-maximal inhibitory concentration (IC50) in assay [1] worked out at 60 µM; in assay [2] it was 600 µM. Besides, the figures for the Control in [17] and in assay [18] were 57% and 53%, respectively.

Source of the values: ChEMBL document CHEMBL1124473, “Synthesis and antiproliferative effects of novel 5'-fluorinated analogues of 5'-deoxy-5'-(methylthio)adenosine” (J Med Chem, 1989).
